Source: ChEMBL document CHEMBL5724801, “EUbOPEN Chemogenomics Library - Multiplex” (2024)
Several values for one entry are separate records, joined by “and”; a condition that tells them apart may be missing. Equal values may be shown once.

Each compound was assayed on HEK-293T (assay: Multiplex assay against HEK293T). Details: human, 12 h, 1 µM, compound concentration 1 uM.
Assay type: toxicity, cell-based
How it was run: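 Hoechst33342, BioTracker Green Microtubule Cytoskeleton Dye, MitoTracker Red and Annexin V Alexa Fluor 680 were added to live cells at seeding, and imaging on a CQ1 microscope at 37°C and 5% CO2 followed compound addition. Gating by CellPathfinder machine learning separated cells into Hoechst high-intensity objects or normal cells, then normal cells into healthy, pyknosed or fragmented nuclei, then pyknosed cells into mitotic or apoptotic. Per cents of healthy-nucleus cells are reported for the tubulin, mitochondrial-mass and membrane-permeability phenotypes.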

Row | SMILES | Population Apoptotic (%) | Population Fragmented Nuclei (%) | Population Healthy Nuclei (%) | Population Hoechst High Intensity Objects (%) | Population Membrane Permeable-Phenotype (%) | Population Mitochondria Different-Phenotype (%) | Population Mitotic Cells (%) | Population Normal (%) | Population Pyknosed Nuclei (%) | Population Tubulin-Different-Phenotype (%)
1 | CC(C)(O)C(=O)N1CCN(c2ccc(C(F)(F)F)c(C3=C(c4c[nH]c5ccccc45)C(=O)NC3=O)c2)CC1 | 33% and 46% | 4% and 5% | 78% and 76% | 8% and 7% | 0 | 43% and 58% | 66% and 53% | 91% and 92% | 16% and 17% | 28% and 30%
2 | O=C1[C@H](Cc2ccc(O)cc2)N2C(=O)CCN(C(=O)NCc3ccccc3)[C@H]2CN1Cc1cccc2ccccc12 | 44% and 46% | 6% and 7% | 80% and 78% | 6% and 8% | 0 | 54% and 68% | 55% and 53% | 93% and 91% | 12% and 13% | 46% and 33%
3 | C[C@H](N)COC(=O)[C@@H](CCCCN)NC(=O)Cc1c(-c2ccc3ccccc3c2)[nH]c2c1ccc1ccccc12 | 22% and 51% | 6% and 8% | 82% and 74% | 8% | 0 | 37% and 65% | 77% and 48% | 91% | 10% and 16% | 27% and 30%

Same assay, conditions: human, 12 h, 1 µM, compound concentration 1 uM

Row | SMILES | Total Cell Count
4 | CC(C)(O)C(=O)N1CCN(c2ccc(C(F)(F)F)c(C3=C(c4c[nH]c5ccccc45)C(=O)NC3=O)c2)CC1 | 381 and 293
5 | O=C1[C@H](Cc2ccc(O)cc2)N2C(=O)CCN(C(=O)NCc3ccccc3)[C@H]2CN1Cc1cccc2ccccc12 | 374 and 259
6 | C[C@H](N)COC(=O)[C@@H](CCCCN)NC(=O)Cc1c(-c2ccc3ccccc3c2)[nH]c2c1ccc1ccccc12 | 458 and 291

Same assay, conditions: human, 12 h, 10 µM, compound concentration 10 uM

Row | SMILES | Population Apoptotic (%) | Population Fragmented Nuclei (%) | Population Healthy Nuclei (%) | Population Hoechst High Intensity Objects (%) | Population Membrane Permeable-Phenotype (%) | Population Mitochondria Different-Phenotype (%) | Population Mitotic Cells (%) | Population Normal (%) | Population Pyknosed Nuclei (%) | Population Tubulin-Different-Phenotype (%)
7 | CC(C)(O)C(=O)N1CCN(c2ccc(C(F)(F)F)c(C3=C(c4c[nH]c5ccccc45)C(=O)NC3=O)c2)CC1 | 51% and 72% | 4% and 3% | 74% and 75% | 10% and 7% | 0 | 61% and 90% | 48% and 27% | 89% and 92% | 20% and 21% | 62% and 63%
8 | O=C1[C@H](Cc2ccc(O)cc2)N2C(=O)CCN(C(=O)NCc3ccccc3)[C@H]2CN1Cc1cccc2ccccc12 | 68% and 60% | 5% | 74% and 82% | 11% and 14% | 0 | 90% and 93% | 31% and 40% | 88% and 85% | 20% and 11% | 76% and 67%
9 | C[C@H](N)COC(=O)[C@@H](CCCCN)NC(=O)Cc1c(-c2ccc3ccccc3c2)[nH]c2c1ccc1ccccc12 | 41% and 61% | 7% and 5% | 78% | 11% and 7% | 0 | 60% and 72% | 58% and 38% | 88% and 93% | 14% and 16% | 54% and 50%

Same assay, conditions: human, 12 h, 10 µM, compound concentration 10 uM

Row | SMILES | Total Cell Count
10 | CC(C)(O)C(=O)N1CCN(c2ccc(C(F)(F)F)c(C3=C(c4c[nH]c5ccccc45)C(=O)NC3=O)c2)CC1 | 338 and 203
11 | O=C1[C@H](Cc2ccc(O)cc2)N2C(=O)CCN(C(=O)NCc3ccccc3)[C@H]2CN1Cc1cccc2ccccc12 | 340 and 257
12 | C[C@H](N)COC(=O)[C@@H](CCCCN)NC(=O)Cc1c(-c2ccc3ccccc3c2)[nH]c2c1ccc1ccccc12 | 435 and 343

Same assay, conditions: human, 24 h, 1 µM, compound concentration 1 uM

Row | SMILES | Population Apoptotic (%) | Population Fragmented Nuclei (%) | Population Healthy Nuclei (%) | Population Hoechst High Intensity Objects (%) | Population Membrane Permeable-Phenotype (%) | Population Mitochondria Different-Phenotype (%) | Population Mitotic Cells (%) | Population Normal (%) | Population Pyknosed Nuclei (%) | Population Tubulin-Different-Phenotype (%)
13 | CC(C)(O)C(=O)N1CCN(c2ccc(C(F)(F)F)c(C3=C(c4c[nH]c5ccccc45)C(=O)NC3=O)c2)CC1 | 33% and 29% | 8% and 5% | 74% and 79% | 5% | 0% | 32% and 48% | 66% and 70% | 94% | 17% and 14% | 19%
14 | O=C1[C@H](Cc2ccc(O)cc2)N2C(=O)CCN(C(=O)NCc3ccccc3)[C@H]2CN1Cc1cccc2ccccc12 | 23% and 55% | 7% and 8% | 80% and 77% | 7% and 8% | 0% | 49% and 47% | 76% and 45% | 92% and 91% | 11% and 14% | 38% and 24%
15 | C[C@H](N)COC(=O)[C@@H](CCCCN)NC(=O)Cc1c(-c2ccc3ccccc3c2)[nH]c2c1ccc1ccccc12 | 25% and 54% | 9% and 7% | 77% and 80% | 4% and 7% | 0% and 1% | 24% and 47% | 75% and 45% | 95% and 92% | 12% | 19% and 25%

Same assay, conditions: human, 24 h, 1 µM, compound concentration 1 uM

Row | SMILES | Total Cell Count
16 | CC(C)(O)C(=O)N1CCN(c2ccc(C(F)(F)F)c(C3=C(c4c[nH]c5ccccc45)C(=O)NC3=O)c2)CC1 | 469 and 335
17 | O=C1[C@H](Cc2ccc(O)cc2)N2C(=O)CCN(C(=O)NCc3ccccc3)[C@H]2CN1Cc1cccc2ccccc12 | 470 and 305
18 | C[C@H](N)COC(=O)[C@@H](CCCCN)NC(=O)Cc1c(-c2ccc3ccccc3c2)[nH]c2c1ccc1ccccc12 | 638 and 352

Same assay, conditions: human, 24 h, 10 µM, compound concentration 10 uM

Row | SMILES | Population Apoptotic (%) | Population Fragmented Nuclei (%) | Population Healthy Nuclei (%) | Population Hoechst High Intensity Objects (%) | Population Membrane Permeable-Phenotype (%) | Population Mitochondria Different-Phenotype (%) | Population Mitotic Cells (%) | Population Normal (%) | Population Pyknosed Nuclei (%) | Population Tubulin-Different-Phenotype (%)
19 | CC(C)(O)C(=O)N1CCN(c2ccc(C(F)(F)F)c(C3=C(c4c[nH]c5ccccc45)C(=O)NC3=O)c2)CC1 | 45% and 66% | 6% and 2% | 71% | 4% and 7% | 1% and 0% | 48% and 84% | 54% and 34% | 95% and 92% | 22% and 25% | 43% and 60%
20 | O=C1[C@H](Cc2ccc(O)cc2)N2C(=O)CCN(C(=O)NCc3ccccc3)[C@H]2CN1Cc1cccc2ccccc12 | 68% and 74% | 7% and 9% | 75% and 77% | 11% and 14% | 0% | 94% and 95% | 31% and 25% | 88% and 85% | 16% and 12% | 65% and 70%
21 | C[C@H](N)COC(=O)[C@@H](CCCCN)NC(=O)Cc1c(-c2ccc3ccccc3c2)[nH]c2c1ccc1ccccc12 | 41% and 48% | 6% and 9% | 78% and 80% | 6% and 7% | 0% | 57% and 54% | 58% and 51% | 93% and 92% | 14% and 10% | 45% and 42%

Same assay, conditions: human, 24 h, 10 µM, compound concentration 10 uM

Row | SMILES | Total Cell Count
22 | CC(C)(O)C(=O)N1CCN(c2ccc(C(F)(F)F)c(C3=C(c4c[nH]c5ccccc45)C(=O)NC3=O)c2)CC1 | 387 and 212
23 | O=C1[C@H](Cc2ccc(O)cc2)N2C(=O)CCN(C(=O)NCc3ccccc3)[C@H]2CN1Cc1cccc2ccccc12 | 278 and 249
24 | C[C@H](N)COC(=O)[C@@H](CCCCN)NC(=O)Cc1c(-c2ccc3ccccc3c2)[nH]c2c1ccc1ccccc12 | 539 and 439

Same assay, conditions: human, 48 h, 1 µM, compound concentration 1 uM

Row | SMILES | Population Apoptotic (%) | Population Fragmented Nuclei (%) | Population Healthy Nuclei (%) | Population Hoechst High Intensity Objects (%) | Population Membrane Permeable-Phenotype (%) | Population Mitochondria Different-Phenotype (%) | Population Mitotic Cells (%) | Population Normal (%) | Population Pyknosed Nuclei (%) | Population Tubulin-Different-Phenotype (%)
25 | CC(C)(O)C(=O)N1CCN(c2ccc(C(F)(F)F)c(C3=C(c4c[nH]c5ccccc45)C(=O)NC3=O)c2)CC1 | 25% and 27% | 9% and 10% | 79% | 2% and 5% | 0% | 21% and 29% | 74% and 72% | 97% and 94% | 10% | 14% and 15%
26 | O=C1[C@H](Cc2ccc(O)cc2)N2C(=O)CCN(C(=O)NCc3ccccc3)[C@H]2CN1Cc1cccc2ccccc12 | 30% and 50% | 14% and 11% | 78% and 81% | 4% and 3% | 0% | 34% and 29% | 69% and 50% | 95% and 96% | 6% and 7% | 26% and 19%
27 | C[C@H](N)COC(=O)[C@@H](CCCCN)NC(=O)Cc1c(-c2ccc3ccccc3c2)[nH]c2c1ccc1ccccc12 | 15% and 37% | 13% and 11% | 78% and 79% | 4% | 2% and 0% | 16% and 29% | 84% and 62% | 95% | 7% and 9% | 13% and 17%

Same assay, conditions: human, 48 h, 1 µM, compound concentration 1 uM

Row | SMILES | Total Cell Count
28 | CC(C)(O)C(=O)N1CCN(c2ccc(C(F)(F)F)c(C3=C(c4c[nH]c5ccccc45)C(=O)NC3=O)c2)CC1 | 780 and 571
29 | O=C1[C@H](Cc2ccc(O)cc2)N2C(=O)CCN(C(=O)NCc3ccccc3)[C@H]2CN1Cc1cccc2ccccc12 | 730 and 472
30 | C[C@H](N)COC(=O)[C@@H](CCCCN)NC(=O)Cc1c(-c2ccc3ccccc3c2)[nH]c2c1ccc1ccccc12 | 963 and 540

Same assay, conditions: human, 48 h, 10 µM, compound concentration 10 uM

Row | SMILES | Population Apoptotic (%) | Population Fragmented Nuclei (%) | Population Healthy Nuclei (%) | Population Hoechst High Intensity Objects (%) | Population Membrane Permeable-Phenotype (%) | Population Mitochondria Different-Phenotype (%) | Population Mitotic Cells (%) | Population Normal (%) | Population Pyknosed Nuclei (%) | Population Tubulin-Different-Phenotype (%)
31 | CC(C)(O)C(=O)N1CCN(c2ccc(C(F)(F)F)c(C3=C(c4c[nH]c5ccccc45)C(=O)NC3=O)c2)CC1 | 54% and 78% | 8% and 9% | 71% | 8% | 0 | 53% and 71% | 45% and 21% | 91% | 19% | 25% and 40%
32 | O=C1[C@H](Cc2ccc(O)cc2)N2C(=O)CCN(C(=O)NCc3ccccc3)[C@H]2CN1Cc1cccc2ccccc12 | 71% and 57% | 8% and 11% | 79% and 73% | 10% and 20% | 0 | 94% and 88% | 28% and 42% | 89% and 79% | 11% and 14% | 63% and 72%
33 | C[C@H](N)COC(=O)[C@@H](CCCCN)NC(=O)Cc1c(-c2ccc3ccccc3c2)[nH]c2c1ccc1ccccc12 | 27% and 32% | 13% and 14% | 78% and 79% | 6% and 4% | 0 | 44% and 43% | 72% and 67% | 93% and 95% | 7% and 6% | 33% and 35%

Same assay, conditions: human, 48 h, 10 µM, compound concentration 10 uM

Row | SMILES | Total Cell Count
34 | CC(C)(O)C(=O)N1CCN(c2ccc(C(F)(F)F)c(C3=C(c4c[nH]c5ccccc45)C(=O)NC3=O)c2)CC1 | 467 and 227
35 | O=C1[C@H](Cc2ccc(O)cc2)N2C(=O)CCN(C(=O)NCc3ccccc3)[C@H]2CN1Cc1cccc2ccccc12 | 297 and 232
36 | C[C@H](N)COC(=O)[C@@H](CCCCN)NC(=O)Cc1c(-c2ccc3ccccc3c2)[nH]c2c1ccc1ccccc12 | 781 and 681
